CSN deneddyl inh: CSN deneddylation inhibition; Q92905; Purified CSN, SCF-Nedd8-OG deneddylation, fluorescence polarization; inhibition, % at 12.5 µM; hit rate 0.38% among 360,000;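 active = pattern-corrected inhibition above about 35%, with an unprinted fluorescence ratio check between 0.5 and 1.5, limit read from the data, passing the limit was not always enough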;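 note: 0% = enzyme with substrate and 100% = substrate without enzyme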
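Schedule: reaction 90 min, room temperature / Assay system: HEK293T-derived human Csn5 enzyme / Input: Csn5 at 0.24 nM final / Measure: inhibition of Csn5 cleavage, % / Control set: substrate-only high control, full reaction low control / Technique: fluorescence polarization of the substrate / Buffer or medium: Tris/NaCl/DTT buffer, pH 7.5 / Reagent: SCFSkp2-Nedd8OG substrate at 10 nM final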
SUMO1-SIM PPI: SUMO1-SIM interaction modulation; hit rate 0.33% among 360,000; AID 602429; inhibition, % at 20 µM; P63165; SUMO1 binding to a labelled peptide, TR-FRET, 1 h; in the data active = inhibition above about 37%
DNMT1 block: inhibitors of human DNMT1; AID 588458; inhibition (reported as % activation of signal), % at 10 µM; P26358; DNMT1 molecular beacon, Hinp1I cleavage, fluorescence; hit rate 0.83% among 360,000; in the data active = inhibition above about 50%
Scp1 inh: inhibitors of human Scp-1 phosphatase; AID 493091; inhibition, % at 20 µM; Q9GZU7; Recombinant Scp1, phosphopeptide, malachite green phosphate absorbance; hit rate 0.88% among 340,000;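 active = inhibition above about 50% at 20 µM, limit read from the data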;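 note: plate controls were DMSO wells with enzyme for no effect and wells lacking enzyme for full effect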
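Test system – truncated SCP-1 phosphatase (76-261aa) · Reagent – Phosphorylated 17-residue peptide substrate · Incubation – 45 min room-temperature reaction, 5 min colour, 30 min stabiliser · Detection – colorimetric phosphate reagent with accelerator and stabiliser, absorbance at 630 nm · Measure – % inhibition at 20 µM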
STEP block: STEP (human) phosphatase inhibition; inhibition, % at 20 µM; hit rate 0.25% among 360,000; P54829; AID 588621; recombinant STEP, OMFP fluorogenic substrate, fluorescence;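 active = inhibition at 20 µM, scaled per plate between control wells, above about 37%, limit read from the data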;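 note: 0% = DMSO with enzyme and substrate and 100% = substrate only without enzyme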
Target sequence (P54829 whole entry, looked up): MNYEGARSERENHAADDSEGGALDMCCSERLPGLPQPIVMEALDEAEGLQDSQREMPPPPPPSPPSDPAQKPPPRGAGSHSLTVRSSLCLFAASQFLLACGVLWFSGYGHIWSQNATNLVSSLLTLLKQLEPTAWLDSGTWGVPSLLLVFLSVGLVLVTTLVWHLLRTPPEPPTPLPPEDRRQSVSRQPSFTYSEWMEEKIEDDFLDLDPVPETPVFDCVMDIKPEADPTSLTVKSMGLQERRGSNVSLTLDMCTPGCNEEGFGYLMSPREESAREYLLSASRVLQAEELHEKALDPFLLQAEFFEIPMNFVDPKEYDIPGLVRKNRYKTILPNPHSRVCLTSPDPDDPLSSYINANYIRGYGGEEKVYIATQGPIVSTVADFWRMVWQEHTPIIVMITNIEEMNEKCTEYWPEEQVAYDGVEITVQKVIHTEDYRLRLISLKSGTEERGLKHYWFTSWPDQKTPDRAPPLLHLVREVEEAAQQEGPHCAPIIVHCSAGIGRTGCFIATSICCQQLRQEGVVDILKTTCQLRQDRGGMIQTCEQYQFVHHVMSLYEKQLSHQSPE
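medium = Bis-Tris buffer pH 6.0, 2.5 mM DTT, 0.005% Tween 20 | test system = STEP (striatal-enriched tyrosine phosphatase) enzyme, cell-free | measure = normalized % inhibition | compound dosing = 20 µM, 1% DMSO | also added = 25 µM OMFP | schedule = reaction 20 min, ambient temperature | measured by = fluorescence read at 480 nm ex / 540 nm em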
LMPTP block: LMPTP (human) inhibition; hit rate 0.22% among 360,000; AID 651560; P24666; inhibition, % at 20 µM; recombinant LMPTP-A, OMFP fluorogenic substrate, fluorescence intensity;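 active = compounds that cut the enzyme signal by at least half of the control window in the single-dose screen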;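 note: plate controls were DMSO wells with enzyme plus substrate for no effect and substrate without enzyme for full effect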
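Test system: LMPTP-A phosphatase enzyme; input: 0.625 nM LMPTP-A final; reagent: OMFP substrate, 400 µM final; compound dosing: 20 µM single dose, 3% DMSO; incubation: 50 min dark incubation at room temperature; measured by: endpoint fluorescence intensity from OMFP dephosphorylation; measure: % inhibition relative to no-enzyme and uninhibited control wells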
Scp1 confirm: confirmation of human Scp-1 phosphatase inhibitors; shares compounds with Scp1 inh; recombinant SCP-1 catalytic domain, phosphate release, malachite green absorbance; inhibition, % at 20 µM; hit rate 61% among 2,500; AID 540281;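 note: plate controls were DMSO with enzyme for no effect and buffer wells lacking enzyme for full effect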
MG interference: colorimetric interference in Scp-1 counter-screen. shares compounds with Scp1 inh. Colorimetric interference counterscreen, malachite green absorbance 630 nm. apparent inhibition (interference), % at 20 µM. 2,500 tested, under 10 active. AID 540313;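 note: compounds added after enzyme reaction finished so only phosphate colour detection is probed; plate controls were DMSO wells with completed Scp-1 reaction for no effect and substrate wells lacking enzyme for full effect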
Scp-1 Tm shift: validation of human Scp-1 inhibitors by thermal shift binding; AID 540329; hit rate 25% among 1,500; Recombinant SCP1, Sypro Orange thermal shift Tm; thermal shift relative to vanadate control, % at 40 µM; shares compounds with Scp1 inh;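 active = substances whose mean melting-temperature shift, as a percentage of the reference inhibitor's shift, reaches about 5.3%, limit read from the data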;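 note: 0% = Tm of DMSO wells and 100% = Tm with sodium orthovanadate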
Active calls of the source: *; x = no result given. Sampled rows, rich in hits. Any-hit rate of the full collection: about 1.9%.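 Rule for the calls, unless noted: active = inhibition of at least 30% at 20 µM; inactive = the rest.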

SMILES | CSN deneddyl inh | SUMO1-SIM PPI | DNMT1 block | Scp1 inh | STEP block | LMPTP block | Scp1 confirm | MG interference | Scp-1 Tm shift
CS(=O)(=O)N(CC(=O)N1CCCCCC1)c1ccc(Cl)cc1 | -2 | 1 | -5 | 59* | 0 | -3 | 0 | -5 | x
Cc1ccc2nc(N/N=C\c3ccc([N+](=O)[O-])o3)nc(-c3ccccc3)c2c1 | 0 | -33 | 15 | 38 | 5 | 8 | x | x | x
O=C(CSc1nnc(NC2CCCCC2)s1)Nc1ccc2c(c1)C(=O)c1ccccc1C2=O | -1 | -12 | -2 | 9 | 1 | 4 | x | x | x
CS(=O)(=O)Nc1ccc(C2=NN(S(C)(=O)=O)C(c3ccccc3)C2)cc1 (stereo not drawn) | 1 | -2 | 11 | -11 | -3 | 0 | x | x | x
CC(=O)CSc1ncnc2sc3c(c12)CCC3 | 5 | 5 | 1 | -3 | 2 | 0 | x | x | x
O=C(OCc1ccccc1)/C(=C/c1cccc2ccccc12)NC(=O)c1ccccc1 | 2 | -6 | -3 | -8 | -2 | 3 | x | x | x
CC1CCC(C(C)C)C(OCC[N+](C)(C)C)C1 (stereo not drawn) | -1 | 2 | 5 | 58* | -2 | -3 | -10 | -10 | x
COc1ccc(-n2ncc3c(=O)n(CC(=O)NC(C)C)cnc32)cc1 | 4 | 5 | 2 | 11 | 0 | -1 | x | x | x
CC1CCN(S(=O)(=O)c2ccc(NC(=O)Cc3cccs3)cc2)CC1 | 11 | 2 | 25 | 77* | 0 | 3 | 60* | -26 | 5.8*
COC(=O)C1=C(COc2ccccc2)NC(=O)NC1c1ccc2ccccc2c1 (stereo not drawn) | x | x | x | 50* | x | x | 31* | -14 | -33
O=C(NCc1ccc2c(c1)OCO2)C1CC(=O)N(CCc2ccccc2)C1 (stereo not drawn) | 3 | 7 | -2 | -10 | 6 | -2 | -8 | -8 | x
Cc1cc(C)c2c(=N)c3ccccc3n(CCCCCCCCn3c4ccccc4c(=N)c4c(C)cc(C)nc43)c2n1 | 96 | 95* | 13 | 59* | 11 | 87* | 5 | 15 | x
CCCCn1c(SCC(=O)NCc2ccco2)nnc1-c1ccoc1C | 18 | 22 | 41 | 97* | 3 | 1 | 77* | -12 | -3
CCOc1cccc(C=NNc2ccc(S(=O)(=O)Nc3ccccc3C(=O)O)cc2[N+](=O)[O-])c1O | 3 | -1 | -8 | -7 | 3 | 1 | x | x | x
O=C(N/N=C/c1cccc(O)c1)c1ccc(-n2cnnn2)cc1 | -1 | -8 | 2 | -1 | -1 | -1 | x | x | x
O=C(COC(=O)/C=C/c1ccc(OC(F)F)cc1)Nc1ccc(N2CCOCC2)cc1 | -1 | 2 | -1 | -10 | 2 | 1 | x | x | x
O=C(N/N=C/c1ccncc1)c1ccc(NC(=O)c2cccc(Cl)c2)cc1 | 78* | 5 | -11 | 68* | 31 | 10 | 35* | -16 | 15*
COc1ccc(C(=O)/C(C#N)=N/Nc2ccccc2[N+](=O)[O-])cc1 | -11 | -23 | 4 | -5 | 1 | 3 | x | x | x
CC(=O)OCC1=C(C(=O)O)N2C(=O)C(NC(=O)C(C)Cn3nc(C)c(Cl)c3C)C2SC1 (stereo not drawn) | 11 | 3 | 24 | 53* | 1 | 1 | 67* | -5 | -1
Cc1nn(CC(=O)N2CCN(Cc3ccccc3)CC2)c(=O)c2ccccc12 | 5 | -3 | -3 | -7 | -2 | 0 | x | x | x
